Molecules are shown by their SMILES. Several values for one entry are separate records, joined by “and”; a condition that tells them apart may be missing. Identical values can stand only once. Among all 330,000 compounds or so, about 350 (0.11%) were called active.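 Rule for the calls: active = activation above the mean of all tested compounds plus 3 SD (cut at about 21% in these data); inactive = the rest.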 For the sample, actives were picked, then their nearest neighbours and some compounds at random.

Sequence of Caspase-3 (Homo sapiens) (P42574 whole entry D9A/D28A/D175A): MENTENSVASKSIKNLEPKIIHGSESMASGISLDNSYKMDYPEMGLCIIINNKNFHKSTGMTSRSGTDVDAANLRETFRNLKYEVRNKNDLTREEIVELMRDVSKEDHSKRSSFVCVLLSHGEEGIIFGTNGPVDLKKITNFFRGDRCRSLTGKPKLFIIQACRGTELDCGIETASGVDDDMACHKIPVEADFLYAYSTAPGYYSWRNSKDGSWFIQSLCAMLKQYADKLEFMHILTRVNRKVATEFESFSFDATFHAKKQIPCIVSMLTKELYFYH

The assay has as its target Caspase-3 (Homo sapiens) (UniProt P42574). Description: activators of human procaspase-3 D3A mutant, primary screen, biochemical, absorbance, PC-3 D3A mutant, single concentration (AID 463141).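 Note: 0% = DMSO alone and 100% = DMSO wells spiked with extra 5 µM PC-3 D3A.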 The note with it: recombinant procaspase-3 D3A, Ac-DEVD-pNA absorbance 405 nm; at 8.5 µM; hits give high values. The procedure, abridged:
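Assay system – Procaspase-3 D3A mutant · Benchmarks – DMSO low control, extra-enzyme high control · Technique – 405 nm absorbance of p-nitroaniline, reads at 0 and 120 min · Doses – 8.5 µM nominal · Measure – % activation between DMSO and enzyme-spiked controls · Also added – Ac-DEVD-pNA chromogenic peptide substrate · Schedule – 1 h compound preincubation, 2 h substrate hydrolysis at 25 °C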
With `COc1ccccc1N=C(C)C1=C(O)COC1=O`, the activation is -3.88% (inactive).
For the compound `C=CCSc1ccc(S(=O)(=O)N2CCN(C)CC2)cn1`, the activation was 6.46% (inactive).
Consider `CN(C)c1ccc2c(=O)[nH][nH]c(=O)c2c1`, for which the activation was 10.1% (inactive).
Then `COc1ccc2c(c1)c(=O)c(C(=O)c1ccc(Cl)cc1)cn2CC(=O)Nc1ccc(F)cc1`, with 2.32% (inactive); and `COc1ccccc1N1CCN(C(=O)c2ccc(NC3=NC4CS(=O)(=O)CC4S3)cc2)CC1` (stereo unspecified), with -12% (inactive).
For `C[C@H](CO)N1C[C@H](C)[C@@H](CN(C)S(=O)(=O)c2ccc(F)cc2)Oc2ccc(NC(=O)CCC(F)(F)F)cc2C1=O`, the activation was 7.71% (inactive).
For the compound `COC(=O)Cc1cc(=O)oc2c(C)c(O)ccc12`, the activation was 22.9% (active).
Take `CN1CCN(CCNC(=O)Nc2ccccc2[N+](=O)[O-])CC1`: the activation was 4.28% (inactive).
As to `Cc1ccc(C)c(NC(=O)COC(=O)c2nn(C)c(=O)c3ccccc23)c1`, the activation was 14.6% (inactive).
The same measure for `CCC(C)[C@H](NC(=O)N1CCn2c1nc1ccccc12)C(=O)NCc1ccc(OC)cc1` (stereo partly specified): 9.75% (inactive); for `CN1CC(=O)N=C1N`: 6.53% (inactive) and -3.63% (inactive).
With `Cc1[nH]n(C(N)=S)c(=O)c1N=Nc1ccc(Cl)cc1Cl`, the activation was -2.96% (inactive).
Then `CCOC(=O)CNC(=O)CSc1ccc2nnc(-c3cccnc3)n2n1`, with 0.59% (inactive); and `COc1ccc(Nc2ncc(C(=O)N3CCN(c4ccccc4OC)CC3)c3ccccc23)cc1`, with 30.4% (active).
For `CCOc1ccccc1NC(=O)C1CCCN(S(=O)(=O)c2ccccc2)C1` (stereo unspecified), the activation was 2.37% (inactive).
Take `O=C(CN1CCC(O)(c2cccc(C(F)(F)F)c2)CC1)NCCc1ccccc1`: the activation was 2.72% (inactive).
Then `COc1cc(NC(=O)c2ccc(-c3csc(C)n3)cc2)c(OC)cc1Cl`, with 3.93% (inactive); and `CCC(C)(C)NC(=O)c1cc([N+](=O)[O-])ccc1N1CCCCC1`, with -7.67% (inactive).
For `NC[C@H](Cc1ccccc1)NCCc1cc(C(F)(F)F)cc(C(F)(F)F)c1`, the activation was -5.68% (inactive).
In the case of `COc1ccc(/C=N/Nc2nc3ccccc3c(=O)[nH]2)cc1`, the activation was 30.4% (active).
On to `COc1cccc(C(=O)OCc2cc(=O)oc3c(C)c(C)ccc23)c1OC`, for which the activation was 1.33% (inactive).
`O=C(COc1ccccc1Cl)N1N=C(c2cccs2)CC1c1ccco1` (stereo unspecified): the activation was 4.79% (inactive).
In the case of `COc1cc(/C=C/C(=O)OCC(=O)Nc2cccc(Oc3ccccc3)c2)ccc1O`, the activation was -1.86% (inactive).
`Oc1ccc(-c2onc3ccc(Cl)cc23)cc1`: the activation was -12.8% (inactive).
For the compound `O=C(NCc1cccnc1)Nc1cccc(NC(=O)NCc2cccnc2)c1F`, the activation was 2.89% (inactive).
`COc1ccccc1C1C(C#N)=C(N)Oc2c1c(-c1ccccc1)nn2-c1ccccc1` (stereo unspecified): the activation was 3.18% (inactive).
Take `CCOc1ccc2nc(NCCNC(=O)C(C)(C)C)c(C)cc2c1`: the activation is -11.1% (inactive).
The same measure for `COc1ccc2nc(NC(=O)NC3CCCCC3)sc2c1`: -1.14% (inactive).
In the case of `COc1ccccc1C(=O)N1CCN=C1SCc1cccnc1`, the activation was -6.62% (inactive).
On to `CC(C)C(=O)N1CCN(c2nc(-c3ccccc3)c3c(c2C#N)CC(C)(C)OC3)CC1`, for which the activation was 5.16% (inactive).
For the compound `CCN(CC)S(=O)(=O)c1ccc(Cl)c(C(=O)NC(C)C(c2cccs2)N2CCCC2)c1` (stereo unspecified), the activation is 0.02% (inactive).
Turning to `CC(C)C[C@H](NC(=O)C1CC(=O)N(c2ccc3c(c2)OCCO3)C1)C(=O)NC1CCCC1` (stereo partly specified), the activation was 0.18% (inactive).
In the case of `COC(=O)c1cc(OC)c(OC)cc1NC(=O)C1CCCO1` (stereo unspecified), the activation was -0.83% (inactive).
For `Cc1nn(C)cc1CNC(=O)Nc1ccc(Cl)cc1`, the activation was 31.2% (active).
The same measure for `N#Cc1c(NCCO)ccc([N+](=O)[O-])c1NCCO`: 3.1% (inactive); for `CN1CCCN(C(=O)C2CCCCC2)CC1`: 5.38% (inactive).
Take `Cc1cc(C)n(-c2nc(O)cc(=O)[nH]2)n1`: the activation is 13.4% (inactive).
With `COc1ccc(/C=N/Nc2nc(-c3ccc(C)cc3)c(C#N)c(=O)[nH]2)cc1`, the activation is 8.75% (inactive).
Then `CCCCNc1nc2ccccc2nc1NS(=O)(=O)c1cccs1`, with 10.7% (inactive); and `COc1ccc(OC)c(Nc2nc3ccccc3n3cnnc23)c1`, with -2.95% (inactive).
The same measure for `COC(=O)c1cc(NC(=O)CN2CCC(C(N)=O)(N3CCCCC3)CC2)cc(C(=O)OC)c1`: 12.7% (inactive); for `COc1ccc(NS(=O)(=O)c2ccc(C)c(C(=O)N(C)Cc3ccc(OC)cc3OC)c2)cc1`: 10.5% (inactive); for `CN1CCN(CCCNC(=O)c2ccc(/C=C3\Oc4ccccc4N(Cc4ccc(Cl)cc4)C3=O)cc2)CC1`: 38.4% (active).
For the compound `CN(CC1CCCO1)S(=O)(=O)c1ccc(C(=O)Nc2ccc(F)cc2)cc1` (stereo unspecified), the activation is -2.76% (inactive).
Then `Cc1ccc(-c2nnc(Nc3ccc(C(=O)N(C)C)cc3)c3ccccc23)cc1S(N)(=O)=O`, with 6.07% (inactive).
Then `CCOc1ccccc1CN1CCN(C2CCC2)CC1CCO` (stereo unspecified), with 8.07% (inactive).
Turning to `CCOC(=O)CCC(=O)OCC(=O)NC(C)C1CC2CCC1C2` (stereo unspecified), the activation is 2.01% (inactive).
`O=C(NCc1ccccc1)[C@@H]1CSC2c3ccccc3C(=O)N21` (stereo partly specified): the activation is 5.1% (inactive).
Turning to `Cc1ccc(NC2CCCN(C(=O)CCc3cn[nH]c3)C2)cc1C` (stereo unspecified), the activation was 8.07% (inactive).
`O=S(=O)(O)Oc1c[nH]c2ccccc12`: the activation was 4.41% (inactive).
`Cc1ccc(N(C(=O)C(F)(F)F)C(C(=O)NC2CCCCC2)c2ccncc2)cc1C` (stereo unspecified): the activation was -2.69% (inactive).
Regarding `Oc1ccccc1C1=NN(c2ccccc2)C(c2ccccc2)C1` (stereo unspecified), the activation was 32.8% (active).
Turning to `COc1ccc(CCNC(=O)COC(=O)C2CC2C)cc1` (stereo unspecified), the activation is 9.52% (inactive).
Then `CCc1c(C)c2ccc(OC3CCCCC3=O)cc2oc1=O` (stereo unspecified), with 3.96% (inactive).
The same measure for `COc1ccc(-c2onc3ccc(C(C)=O)cc23)cc1`: 103% (active); for `CC(C)OC(=O)c1cc(NC(=O)C2C3CCC(O3)C2C(=O)O)cc(C(=O)OC(C)C)c1` (stereo unspecified): -5.36% (inactive); for `C[C@@H]1CN([C@H](C)CO)C(=O)c2cc(NC(=O)NC3CCCCC3)ccc2O[C@H]1CN(C)S(C)(=O)=O`: -10.4% (inactive).
Then `CCCN(C(=O)c1nc2nccc(C)n2n1)c1c(N)n(Cc2ccccc2)c(=O)[nH]c1=O`, with 1.38% (inactive); and `COC(=O)CN1C(=O)[C@H]2[C@@H](C3CC3)N3C(=O)CN(Cc4ccc(-c5ccccc5)cc4)C(=O)[C@@]3(Cc3ccccc3)[C@H]2C1=O`, with 15.8% (inactive).
For the compound `O=C(NCc1ccccn1)Nc1ccc(Cl)cc1`, the activation was -0.71% (inactive).
In the case of `COC(=O)C1=C(C)N(C(C)c2ccccc2)C(=O)/C1=C\c1ccco1` (stereo unspecified), the activation is 1.04% (inactive).
Consider `FC(F)(F)c1cccc(-c2nc(COc3ccc(Cl)cc3Cl)no2)c1`, for which the activation was -1.22% (inactive).
Take `CN(C)/C=C(/C(=O)c1ccc(F)cc1)S(=O)(=O)c1ccc(F)cc1`: the activation is 2.38% (inactive).
`CC(C)COP(=O)(c1ccc(N(C)C)cc1)C(Nc1ccccc1)c1cccnc1` (stereo unspecified): the activation is 5.66% (inactive).
With `Cc1cccc(N=Nc2c(O)[nH]c3ccc(F)cc23)c1`, the activation is 12.6% (inactive).
Regarding `CC(C)NC(=S)N1CCN(S(C)(=O)=O)CC1`, the activation is 9.6% (inactive).
Then `c1cnc(N2CCN(c3ccc4ccccc4n3)CC2)nc1`, with 2.75% (inactive).
In the case of `COc1ccc(CSc2nc(N3CCOCC3)c3c(c2C#N)CC(C)(C)OC3)cc1`, the activation was -2.72% (inactive).
Then `CCOc1ccc(S(=O)(=O)NCCSc2ccccc2)cc1`, with -4.36% (inactive); and `COc1ccc(CCNC(=O)COC(=O)c2ccc[nH]c2=O)cc1`, with 23.9% (active); and `CC(OC(=O)c1ccc2noc(-c3ccccc3)c2c1)C(N)=O` (stereo unspecified), with -2.76% (inactive).
Then `CCCN1C2=C(C(=O)CCC2)C(c2ccc(O)c(Br)c2)C2=C1CCCC2=O`, with -10.1% (inactive); and `N#Cc1ccc(C2N=C(c3ccccc3)NO2)cc1` (stereo unspecified), with -2.62% (inactive).
The same measure for `COC(=O)c1ccc(CNC(=O)C2CCC(=O)N(Cc3ccccn3)C2)cc1` (stereo unspecified): 4.62% (inactive); for `COc1ccc(S(=O)(=O)N(CCCN2CCCC2=O)Cc2cc3c(C)ccc(C)c3[nH]c2=O)cc1`: -7.13% (inactive); for `Cc1ccc(S(=O)(=O)NNC(=S)NC(C)(C)C)cc1`: 9.08% (inactive).
As for `CCCNc1ncnc2sc(C)c(C)c12`, the activation is -0.52% (inactive).
The same measure for `O=C(CCNc1n[nH]c(=O)[nH]c1=O)N/N=C\c1ccc(Br)cc1`: -3.48% (inactive); for `O=C(COC(=O)C1CC2CCCC(C1)C2=O)NC(=O)c1ccccc1` (stereo unspecified): -4.78% (inactive); for `O=S(=O)(N/N=C\c1cccn1-c1ccccc1)c1ccc2ccccc2c1`: 0.8% (inactive).
For `CCCc1cc(=O)oc2c(C)c(OCC(=O)Nc3ccccn3)ccc12`, the activation is -8.09% (inactive).
As to `COC(=O)c1sc(N)c(C(=O)OC)c1COC(=O)CNS(=O)(=O)c1ccc(C)cc1`, the activation is 3.17% (inactive).
As to `O=C(Nc1cccc2ccccc12)c1onc2c1CCCC2`, the activation was 2.73% (inactive).
With `C=CCn1c(SCc2nnc(-c3ccccc3)o2)nnc1C(O)c1ccccc1` (stereo unspecified), the activation is -1.35% (inactive).
For `O=[N+]([O-])c1ccc(C=Nc2ccc(Cl)cc2Cl)s1`, the activation is 6.25% (inactive).
Turning to `Cc1c(S(=O)(=O)N2CC(C)CC(C)C2)c(=O)n(C)c(=O)n1C` (stereo unspecified), the activation was -6.15% (inactive).
Take `Cc1cccc(NC(=O)c2cccc(C(=O)Nc3cccc(C)c3C)n2)c1C`: the activation is -5.05% (inactive).
On to `O=C(COC(=O)c1cccc(Cl)c1)NC(=O)NCc1ccccc1`, for which the activation is 7.09% (inactive).
Then `NC(=O)c1nsc(C(=O)N(CCCN2CCOCC2)C(C(=O)NC2CCCCC2)c2ccc(Cl)cc2)c1N` (stereo unspecified), with -8.01% (inactive); and `COc1ccc(OC)c(/C=N/NC(=O)c2ccc[n+](CC(=O)c3ccccc3)c2)c1`, with -2.7% (inactive).
Consider `CC(=O)Oc1ccccc1C1=NN(C(C)=O)C(c2ccccc2)C1` (stereo unspecified), for which the activation was 1.13% (inactive).
The same measure for `COc1ccc(CN2CCC(c3nc4ccc(Cl)cc4[nH]3)CC2)cc1`: -3.22% (inactive); for `CC(=O)c1ccc(N=C2SCCCN2C(=O)C2CCCCC2)cc1`: 8.2% (inactive).
Take `CC1(C)Cc2c(C#N)c(SCc3nc4ccccc4[nH]3)nc(N3CCOCC3)c2CO1`: the activation is 30.9% (active).
Regarding `Cc1nnc(SCC(=O)Nc2ncc3c(n2)CC(C)(C)CC3=O)s1`, the activation is -5.45% (inactive).
On to `COc1ccc(C2CC(c3cccs3)=NN2c2ccccc2)cc1` (stereo unspecified), for which the activation is -24.6% (inactive).
